Published values collected from several papers.
Each line is one published result; the experiments were not run side by side.
CASP8: Caspase-8 (CASP8, Homo sapiens, UniProt Q14790)
HTR5A: 5-hydroxytryptamine receptor 5A (HTR5A, Homo sapiens, UniProt P47898)
ABHD6: Monoacylglycerol lipase ABHD6 (ABHD6, Homo sapiens, UniProt Q9BV23)

SMILES	target	effect on	mode	technique	tested at	setting	inhibition [%]
N=C(N)c1ccc2cc(OC(=O)c3ccc(N=C(N)N)cc3)ccc2c1	CASP8	enzyme activity	inhibitor		10 µM		0
COCc1c(-c2cc3cc(C)cc(OC)c3s2)c2c(N)ncnn2c1CN1CCNC(=O)C1	Mitogen-activated protein kinase kinase kinase 19 (MAP3K19, Homo sapiens, UniProt Q56UN5)	cell-free assay		competition with immobilised ligand	1 µM		89
COc1cc2c3c(c1OC)-c1cc4c(cc1CC3N(C)CC2)OCO4 (racemic)	HTR5A	ligand displacement		radioligand	10 µM		92.8
C#Cc1n[nH]c2c(-c3cn([C@@H](C)c4ccccn4)c(=O)[nH]c3=O)cc(F)cc12	RAC-beta serine/threonine-protein kinase (AKT2, Homo sapiens, UniProt P31751)	enzyme activity	inhibitor		0.1 µM		3.8
CN(CCN1CCC(OC(=O)Nc2ccccc2-c2ccccc2)CC1)C(=O)c1ccc(CN2CCC(C(N)=O)CC2)cc1	D(4) dopamine receptor (DRD4, Homo sapiens, UniProt P21917)	ligand displacement		radioligand	1 µM		-4
Cn1cc(-c2cccc(N3CCc4c(sc5c4CC(C)(C)C5)C3=O)c2CO)cc(Nc2ccncn2)c1=O	Beta-adrenergic receptor kinase 1 (GRK2, Homo sapiens, UniProt P25098)	enzyme activity	inhibitor		1 µM		14
CN(C)C(=O)COC(=O)Cc1ccc(OC(=O)c2ccc(NC(=N)N)cc2)cc1	CASP8	enzyme activity	inhibitor		10 µM		0
COc1ccccc1N(C)C(=O)Oc1nsnc1N1CCCCC1	ABHD6	enzyme activity	inhibitor	fluorescence	1 µM	lysate	11
Cn1cc(-c2cc(F)cc(N3CCn4c(cc5c4CCCC5)C3=O)c2CO)cc(Nc2ccc(N3CCN(C4COC4)CC3)cn2)c1=O	Casein kinase II subunit alpha (CSNK2A1, Homo sapiens, UniProt P68400)	enzyme activity	inhibitor		0.1 µM		18
CN(C)C(=O)Oc1nsnc1N1CCCCC1	ABHD6	enzyme activity	inhibitor	fluorescence	1 µM	lysate	10
CCN(CC)CCCC[C@H](NC(=O)[C@H](CC(C)C)NC(=O)[C@H](C)NC(=O)[C@H](Cc1ccccc1)NC(=O)c1ccc(C(C)(C)C)cc1)C(=O)N[C@@H](CO)C(=O)OC	HTR5A	ligand displacement		radioligand	10 µM		7
CCOC(=O)c1ccc(OC(=O)CCCCCNC(=N)N)cc1	CASP8	enzyme activity	inhibitor		10 µM		1
c1ccc(C(NCCNC(c2ccccc2)c2ccccc2)c2ccccc2)cc1	D(4) dopamine receptor (DRD4, Homo sapiens, UniProt P21917, del265-296)	cell-free assay			10 µM		10
